Measured values published in ChEMBL document CHEMBL1151442, “Genetic and phenotypic identification of fusidic acid-resistant mutants with the small-colony-variant phenotype in Staphylococcus aureus” (2007).
Active and inactive are the calls of the source. No cut-off for these calls is given here.

How the values were obtained:
Format in all cases: functional
[1] = test system: Staphylococcus aureus; test: Antibacterial activity against fusidic acid-resistant Staphylococcus aureus AH198 harboring Gly452Ser mutation in fusA gene after 18 to 24 hrs by Etest strip assay
Procedure, shortened: (§1)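 Mutants of lab strain 8325-4 were selected on LA with FA 2 μg/ml for 48 h at 37°C and purified on selective medium. For the MIC, one colony was suspended in 0.9% NaCl to 0.5 McFarland and swabbed onto Mueller-Hinton agar. An Etest strip was applied and plates were incubated at 37°C for 18–24 h until the lawn was evident.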

[2] = test system: Staphylococcus aureus; test: Antibacterial activity against fusidic acid-resistant Staphylococcus aureus AH207 harboring Thr385Asn mutation in fusA gene after 18 to 24 hrs by Etest strip assay; procedure, shortened: as §1
[3] = test system: Staphylococcus aureus; test: Ratio of MIC for kanamycin-resistant Staphylococcus aureus harboring mutations in FusE gene to MIC for wild type kanamycin-susceptible Staphylococcus aureus AH001
[4] = test system: Staphylococcus aureus; test: Antibacterial activity against fusidic acid-resistant Staphylococcus aureus AH197 harboring Leu456Phe mutation in fusA gene after 18 to 24 hrs by Etest strip assay; procedure, shortened: as §1
[5] = test system: Staphylococcus aureus; test: Antibacterial activity against fusidic acid-resistant Staphylococcus aureus AH206 harboring Arg464Ser mutation in fusA gene after 18 to 24 hrs by Etest strip assay; procedure, shortened: as §1
[6] = test system: Staphylococcus aureus; test: Antibacterial activity against fusidic acid-resistant Staphylococcus aureus AH190 harboring Arg464His mutation in fusA gene after 18 to 24 hrs by Etest strip assay; procedure, shortened: as §1
[7] = test system: Staphylococcus aureus; test: Antibacterial activity against fusidic acid-resistant Staphylococcus aureus AH194 harboring Pro404Leu mutation in fusA gene after 18 to 24 hrs by Etest strip assay; procedure, shortened: as §1
[8] = test system: Staphylococcus aureus; test: Ratio of MIC for kanamycin-resistant Staphylococcus aureus harboring mutations in FusA gene to MIC for wild type kanamycin-susceptible Staphylococcus aureus AH001
[9] = test system: Staphylococcus aureus; test: Antibacterial activity against fusidic acid-resistant Staphylococcus aureus AH201 harboring Gly452Cys mutation in fusA after 18 to 24 hrs by Etest strip assay; procedure, shortened: as §1
[10] = test system: Staphylococcus aureus; test: Antibacterial activity against fusidic acid-resistant Staphylococcus aureus AH187 harboring His457Tyr mutation in fusA gene after 18 to 24 hrs by Etest strip assay; procedure, shortened: as §1
[11] = test system: Staphylococcus aureus; test: Antibacterial activity against fusidic acid-resistant Staphylococcus aureus AH196 harboring Pro406Leu mutation in fusA gene after 18 to 24 hrs by Etest strip assay; procedure, shortened: as §1

## GENTAMICIN
[1]
  Activity: Active
[2]
  Activity: Active
[3]
  fold change (FC): 4
[4]
  Activity: Active
[5]
  Activity: Active
[6]
  Activity: Active
[7]
  Activity: Active
[8]
  fold change (FC): 4
[9]
  Activity: Active
[10]
  Activity: Active
[11]
  Activity: Active
